One experiment relates to Bacillus subtilis. The experiment can be described thus: Antibacterial activity against Bacillus subtilis assessed as growth inhibition after 18 hrs by agar diffusion method. Type of experiment: functional. The method, boiled down:
(§1)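 MIC by agar diffusion: ethanolic solutions, starting at a maximum of 0.01 mg/μL with successive 2-fold dilutions; 6 μL aliquots deposited on solidified agar; inhibition zone diameter read after 18 h incubation at 37 °C. Cefotaxime positive control, EtOH negative control.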
(In agar diffusion tests the substance spreads into inoculated agar from a disc or well.)

The test system of the next experiment is Staphylococcus aureus. In words: Antibacterial activity against Staphylococcus aureus assessed as growth inhibition after 18 hrs by agar diffusion method. Type of experiment: functional. The essentials:
as §1

The next experiment relates to Klebsiella pneumoniae. The experiment can be described thus: Antibacterial activity against Klebsiella pneumoniae assessed as growth inhibition at 0.01 mg/uL after 18 hrs by agar diffusion method. Format: functional, organism-based. The method, boiled down: (§2)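 Single-concentration agar diffusion screen: 6 μL aliquots of ethanolic solutions of pure compounds (0.01 mg/μL) deposited on solidified agar; inhibition zone diameter measured after 18 h incubation at 37 °C.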

In the next experiment the test system is Escherichia coli. The experiment can be described thus: Antibacterial activity against Escherichia coli assessed as growth inhibition at 0.01 mg/uL after 18 hrs by agar diffusion method. Type of experiment: functional, organism-based. The method, boiled down:
as §2

Converted amounts (≈) assume the structure as drawn. The source made the active and inactive calls. The calls are words filed in the database; no cut-off is given here.

The MIC is the lowest concentration found to suppress growth.

On to `CO/N=C(\C(=O)N[C@@H]1C(=O)N2C(C(=O)O)=C(COC(C)=O)CS[C@H]12)c1csc(N)n1` [CEFOTAXIME], for which the minimal inhibitory concentration (MIC) stood at 12500 µg/mL (≈ 27.4 mM) in the experiment with Bacillus subtilis and 130 µg/mL (≈ 0.285 mM) with Staphylococcus aureus.
Turning to `CC1=CC[C@H]2C(C)(C)CCC[C@]2(C)[C@H]1CC/C(C)=C\C(=O)O`, the “growth inhibition (GI)” value with Klebsiella pneumoniae and in the experiment with Escherichia coli was “inactive” in each case. For the same compound, the figures for the minimum inhibitory concentration (MIC) with Bacillus subtilis and with Staphylococcus aureus were 1000 µg/mL (≈ 3.28 mM) and 10000 µg/mL (≈ 32.8 mM), respectively.
Take `CC1=CC[C@H]2C(C)(C)CCC[C@]2(C)[C@H]1CC[C@H](C)CC(=O)O`: the “growth inhibition (GI)” value with Klebsiella pneumoniae and with Escherichia coli was “inactive” throughout. The MIC with Bacillus subtilis is 150 µg/mL (≈ 0.489 mM); in the experiment with Staphylococcus aureus, 780 µg/mL (≈ 2.54 mM).
Consider `C[C@H](CC[C@@H]1[C@@]2(C)CCCC(C)(C)[C@@H]2CC[C@@]1(C)O)CC(=O)O`, for which the “growth inhibition (GI)” value in the experiment with Klebsiella pneumoniae and with Escherichia coli was “inactive” in each case. The MIC with Bacillus subtilis was determined as 1560 µg/mL (≈ 4.81 mM); in the experiment with Staphylococcus aureus it was 2340 µg/mL (≈ 7.21 mM).

For the origin of these results see ChEMBL document CHEMBL3232859, “Absolute configuration of (13R)- and (13S)-labdane diterpenes coexisting in Ageratina jocotepecana” (2014).
